Data taken from ChEMBL document CHEMBL4138126, “Synthesis, antiproliferative, anti-tubulin activity, and docking study of new 1,2,4-triazoles as potential combretastatin analogues” (Eur J Med Chem, 2017).

Tests used:
HepG2 [1] = test: Cytotoxicity in human HepG2 cells assessed as reduction in cell viability incubated for 48 hrs by MTT assay; format: functional, cell-based; conditions: HepG2, 48 h
Method in brief: (§1)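 HepG2 and HL60 (ATCC) grown in DMEM with 10% FBS, 2 mM L-glutamine, penicillin/streptomycin, amphotericin B at 37 °C, 5% CO2. Samples dissolved in DMSO, diluted thousandfold in assay. Cells seeded in serum-free medium, treated with serial concentrations 48 h; MTT 4 h, formazan dissolved in acidified isopropanol, A570. Triplicates averaged; viability relative to untreated/vehicle control.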

HL-60 = test: Cytotoxicity in human HL60 cells assessed as reduction in cell viability incubated for 48 hrs by MTT assay; format: functional, cell-based; conditions: HL-60, 48 h; method in brief: as §1
HepG2 [2] = test: Inhibition of beta tubulin polymerisation in human HepG2 cells incubated for 2 hrs using TMB substrate by ELISA relative to untreated control; format: cell-based; set-up: concentration or dose not given beside the values; conditions: dose or concentration not given here
[3] = Inhibition of beta tubulin polymerisation in human HepG2 cells incubated for 2 hrs using TMB substrate by ELISA; format: cell-based; conditions: HepG2, 2 h

SMILES | IC50 (HepG2 [1]) [µM] | IC50 (HL-60) [µM] | inhibition (HepG2 [2]) [%] | IC50 [3] [µM]
COc1cccc(CNC(=O)c2nc(-c3cc(OC)c(OC)c(OC)c3)n(-c3cccc(OC)c3)n2)c1 | 0.9 | > 100 | – | –
COc1cccc(-n2nc(C(=O)Nc3ccc(F)c(F)c3F)nc2-c2cc(OC)c(OC)c(OC)c2)c1 | 16.3 | 27.2 | – | –
COc1cccc(-n2nc(C(=O)Nc3cc(OC)c(OC)c(OC)c3)nc2-c2cc(OC)c(OC)c(OC)c2)c1 | 8.51 | 6.02 | – | –
COc1cccc(-n2nc(C(=O)Nc3ccccc3OC)nc2-c2cc(OC)c(OC)c(OC)c2)c1 | 29.9 | 29.9 | – | –
COc1cccc(-n2nc(C(=O)Nc3cc(F)cc(F)c3)nc2-c2cc(OC)c(OC)c(OC)c2)c1 | 1.38 | 54.2 | 65.2 | 1.3
COc1ccc(/C=C\c2cc(OC)c(OC)c(OC)c2)cc1O [COMBRETASTATIN A4] | 2.41 | 0.56 | 72.3 | 2.4
COc1cccc(NC(=O)c2nc(-c3cc(OC)c(OC)c(OC)c3)n(-c3cccc(OC)c3)n2)c1 | 15.3 | 15.3 | – | –
COc1cccc(-n2nc(C(=O)Nc3ccc(F)c(F)c3)nc2-c2cc(OC)c(OC)c(OC)c2)c1 | 11 | 31.3 | – | –
CCOc1ccc(NC(=O)c2nc(-c3cc(OC)c(OC)c(OC)c3)n(-c3ccc(OCC)cc3)n2)cc1 | 29.8 | 6 | – | –
COc1cccc(-n2nc(C(=O)Nc3ccc(OC)c(OC)c3)nc2-c2cc(OC)c(OC)c(OC)c2)c1 | 32.5 | 14.2 | – | –
CCOc1ccc(NC(=O)c2nc(-c3cc(OC)c(OC)c(OC)c3)n(-c3cccc(OC)c3)n2)cc1 | 8.75 | 14.5 | – | –
CCOc1ccc(-n2nc(C(=O)Nc3ccc(OC)c(OC)c3)nc2-c2cc(OC)c(OC)c(OC)c2)cc1 | 32.8 | 4.3 | – | –
